The list is not random: actives were taken first. Their share in the collection is about 2.5%.
TRPC4 block: inhibitors of mouse TRPC4 channel, primary screen, Fluo4 calcium, HEK293 TRPC4beta/mu-opioid cells; Short transient receptor potential channel 4 (Mus musculus), Q9QUQ5; DAMGO-evoked Fluo4 calcium flux; active compounds read low; B-score at 10 µM; hit rate 0.39% among 300,000; AID 2247, 2010;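 active means B-score over 3 SD under the library average, no early fluorescence shift, positive overall ratio signal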
Target sequence (Q9QUQ5 whole entry, looked up): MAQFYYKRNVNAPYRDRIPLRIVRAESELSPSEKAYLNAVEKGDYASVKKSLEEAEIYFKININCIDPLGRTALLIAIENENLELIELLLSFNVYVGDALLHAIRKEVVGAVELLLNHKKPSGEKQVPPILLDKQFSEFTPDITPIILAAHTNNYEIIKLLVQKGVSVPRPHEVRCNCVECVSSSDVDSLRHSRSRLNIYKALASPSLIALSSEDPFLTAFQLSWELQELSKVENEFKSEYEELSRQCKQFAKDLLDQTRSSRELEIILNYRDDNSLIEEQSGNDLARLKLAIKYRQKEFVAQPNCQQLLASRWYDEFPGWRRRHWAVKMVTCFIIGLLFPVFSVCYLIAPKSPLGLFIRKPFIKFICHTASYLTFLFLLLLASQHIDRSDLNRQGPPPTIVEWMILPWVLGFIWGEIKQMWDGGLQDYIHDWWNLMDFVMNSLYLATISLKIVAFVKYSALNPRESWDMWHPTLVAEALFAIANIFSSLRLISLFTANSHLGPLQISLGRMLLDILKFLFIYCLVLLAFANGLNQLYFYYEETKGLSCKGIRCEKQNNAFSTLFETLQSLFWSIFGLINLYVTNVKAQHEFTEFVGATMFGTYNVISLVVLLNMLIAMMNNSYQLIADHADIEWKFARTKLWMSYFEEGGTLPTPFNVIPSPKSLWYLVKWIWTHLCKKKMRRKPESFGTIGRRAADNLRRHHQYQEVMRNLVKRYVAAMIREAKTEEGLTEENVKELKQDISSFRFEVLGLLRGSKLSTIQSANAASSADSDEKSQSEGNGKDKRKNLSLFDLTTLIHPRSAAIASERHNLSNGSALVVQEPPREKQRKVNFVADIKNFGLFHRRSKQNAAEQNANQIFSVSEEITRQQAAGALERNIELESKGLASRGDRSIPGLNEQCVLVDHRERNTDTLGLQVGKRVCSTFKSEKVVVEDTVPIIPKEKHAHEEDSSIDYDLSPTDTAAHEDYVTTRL
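material = TRPC4beta/mu-opioid receptor HEK293 cell line | probe or stimulus = sequential submaximal and maximal DAMGO stimulation | compound dosing = one concentration per compound | measured by = Fluo4 Ca2+ flux fluorescence | evaluation = integrated fluorescence ratio relative to baseline, converted to per-well B score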
TRPC6 inhibitor: mouse TRPC6 channel inhibitors, primary screen, cell-based, HEK293, membrane potential dye. Short transient receptor potential channel 6 (Mus musculus), Q61143. ACh-evoked depolarization; active compounds read low. B-score at 10 µM. hit rate 1.1% among 310,000. AID 2553, 2010;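 active means B-score under library mean minus 3 SD, initial fluorescence not abnormally high, positive integrated signal ratio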;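 further: B-score derived from integrated fluorescence ratio over the kinetic read; more negative B-score means stronger inhibition of depolarization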
TRPC4 agonist: activators of mouse TRPC4 channel, primary screen, Fluo4 calcium, HEK293 TRPC4beta/mu-opioid cells; Short transient receptor potential channel 4 (Mus musculus), Q9QUQ5; Fluo4 calcium fluorescence; active compounds read high; B-score at 10 µM; hit rate 0.49% among 310,000; AID 2237, 2010;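 active means B-score above 5 SD of library B-scores, and initial fluorescence ratio not above library mean plus 5 SD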;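 further: positive B-score marks a calcium rise read as TRPC4 activation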
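Incubation: 45 min room-temperature Fluo4 loading, 110 s read / System: HEK293 cells stably co-expressing mouse TRPC4beta and mu-opioid receptor / Signal: Fluo4 fluorescence, kinetic / Control set: buffer (low) and maximal DAMGO (high) / Measure: integrated baseline-normalised fluorescence ratio, converted to per-well B score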
TRPC4 potent: positive allosteric modulators of TRPC4, primary screen, cell-based, mouse TRPC4beta, HEK293 mu-opioid, Fluo-4 calcium. B-score at 10 µM. AID 2227, 2009. DAMGO EC20, Fluo-4 Ca2+ flux; active compounds read high. hit rate 0.42% among 310,000. Short transient receptor potential channel 4 (Mus musculus), Q9QUQ5;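 active means B-score of calcium response area above 5 SD of library B-scores, with initial fluorescence ratio within 5 SD of library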;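 further: B-score of integrated fluorescence ratio over time as area under calcium response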
TRPC6 act: mouse TRPC6 channel activators, primary screen, cell-based, HEK293, membrane potential dye; Short transient receptor potential channel 6 (Mus musculus), Q61143; HEK293-TRPC6 membrane potential dye fluorescence; active compounds read high; B-score at 10 µM; hit rate 0.13% among 310,000;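 active means B-score of the integrated fluorescence ratio above library mean plus 3 SD, and starting fluorescence ratio within library mean plus 5 SD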;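 further: higher score means more depolarization so channel activation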
Platelet DG rel: inhibitors of platelet dense granule secretion, primary screen, cell-based, MLPCN, human platelets; human platelet-rich plasma, SFLLRN dense granule ATP release, luminescence; inhibition, %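 (compounds screened at 7.5 µM in platelet-rich plasma)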; hit rate 0.22% among 300,000;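 active means mean replicate score, as percent of positive control, at or above 50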
TRPC4 spec 2: mouse TRPC4 off-target activity of TRPC6 inhibitors, second screen. inhibition, % at 10 µM. HEK293 TRPC4/MOR, membrane potential dye fluorescence; channel activated by saturating DAMGO dose. shares compounds with TRPC6 inhibitor. hit rate 42% among 920;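 active means compounds whose fluorescence signal differed from control wells by over 3 SD, either direction, in both duplicate plates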
TRPC4 spec: mouse TRPC4 modulation by TRPC6 hits, confirmation, selectivity assay for TRPC6 inhibitor project, cell-based, HEK293 TRPC4/mu-opioid, membrane potential dye. shares compounds with TRPC6 inhibitor. membrane potential fluorescence. activity change, negative = inhibition, % at 10 µM. hit rate 61% among 920;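 active means rise or fall in signal beyond 3 SD of buffer-only wells in both replicate plates, either sign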;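 further: integrated kinetic ratio of fluorescence range over baseline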
HEK293 MPD ctr 2-1: nonspecific membrane potential effects, parental HEK293, confirmation, counter-screen for TRPC6 inhibitor project, cell-based, second counter screen; shares compounds with TRPC6 inhibitor; parental HEK293 membrane potential dye fluorescence; maximal acetylcholine challenge after compound addition; signal change vs control, % at 10 µM; hit rate 31% among 920;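 active means membrane potential signal moving either way by over 3 SD of the maximum-effect control, in both duplicate plates, meaning non-specific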
HEK293 MPD ctr-1: membrane potential modulation in parental HEK293, confirmation, counter-screen for TRPC6 inhibitor project, cell-based | shares compounds with TRPC6 inhibitor | membrane potential signal change, % at 10 µM | hit rate 60% among 920 | parental HEK293 membrane potential dye fluorescence;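 active means membrane potential signal shifting up or down by more than 3 SD of buffer-only wells, on both duplicate plates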
HEK293 MPD ctr-2: parental HEK293 membrane potential modulation, confirmation, counter-screen for TRPC6 modulator project, cell-based; shares compounds with TRPC6 inhibitor; membrane potential dye fluorescence; membrane potential signal change, % at 10 µM; hit rate 51% among 2,400;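 active means membrane potential signal moves up or down beyond 5 SD from buffer-only wells, on both duplicate plates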
HEK293 MPD ctr 2-2: second counter-screen for TRPC6 modulators: effect in parental HEK293 cells. shares compounds with TRPC6 inhibitor. membrane potential dye fluorescence; after compound, maximal acetylcholine stimulation. inhibition, % at 10 µM. hit rate 14% among 2,400;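 active means membrane potential signal drops by more than 5 SD from the mean control signal, in both duplicate plates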;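 further: plate controls were acetylcholine ECmax control wells for no effect and buffer only wells for full effect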
TRPC4/MOR mod: TRPC4 modulation by TRPC6 hit compounds, confirmation, selectivity assay for TRPC6 modulator project, cell-based, HEK293 TRPC4/mu-opioid, membrane potential dye, mouse | shares compounds with TRPC6 inhibitor | membrane potential fluorescence | percent change from control (negative = decrease, positive = increase), % at 10 µM | hit rate 69% among 2,400 | AID 488927, 2010;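 active means membrane potential signal moved up or down beyond 5 SD of buffer control wells, in both duplicate plates, actives on both sides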;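 further: plate controls were assay buffer wells for no effect and DAMGO maximal-effect wells for full effect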
TRPC4/MOR inh 2: second check of whether TRPC6 modulators also affect mouse TRPC4 | HEK293 TRPC4/mu-opioid, membrane potential dye fluorescence; stimulated with maximal-effect DAMGO | AID 488928 | shares compounds with TRPC6 inhibitor | inhibition, % at 10 µM | hit rate 55% among 2,400;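 active means drop in membrane potential signal beyond 5 SD of the control wells in both duplicate plates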;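 further: TRPC4 counter screen for TRPC6 hits run under conditions tuned for TRPC6 not TRPC4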
TRPC6 block conf: mouse TRPC6 channel inhibitors, confirmation, HEK293 cells, membrane potential dye, duplicate. shares compounds with TRPC6 inhibitor. ACh-evoked depolarization. inhibition, % at 10 µM. hit rate 43% among 3,300. AID 488960, 2010;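 active means fluorescence ratio falls more than 5 SD below the full-stimulation control mean, in both duplicate runs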;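 further: integrated fluorescence ratio of peak minus minimum over baseline after agonist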
TRPC6 act conf: mouse TRPC6 channel activators, confirmation, HEK293 cells, membrane potential dye, duplicate; shares compounds with TRPC6 inhibitor; HEK293-TRPC6 membrane potential dye fluorescence, FDSS; activation, % at 10 µM; hit rate 11% among 2,800;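 active means ratio signal rise beyond 5 SD above unstimulated control wells' mean, seen in both duplicate runs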;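 further: plate controls were buffer EC0 wells for no effect and acetylcholine ECmax response for full effect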
Starred values were filed as active, the others as inactive; i = inactive; . = no result given.

SMILES	TRPC4 block	TRPC6 inhibitor	TRPC4 agonist	TRPC4 potent	TRPC6 act	Platelet DG rel	HEK293 MPD ctr-2	HEK293 MPD ctr 2-2	TRPC4/MOR mod	TRPC4/MOR inh 2	TRPC6 block conf	TRPC6 act conf	others
CCCn1ncc(CN2CCCC(C(=O)c3cccc(OC(C)C)c3)C2)c1C (stereo unspecified)	i	-5.34*	i	i	i	-1.0	118.5%*	i	24.0%*	40.5%*	50.5%*	.
Cc1ccc(-n2cc(-c3ccccc3)c3c(NN4CCOCC4)ncnc32)cc1	i	i	i	i	i	18.3	.	.	.	.	.	.
Cc1cc(C)n(/N=C/c2cc([N+](=O)[O-])ccc2O)c(=O)c1	i	i	i	i	i	14.5	.	.	.	.	.	.
CCCn1c(N2CCN(C)CC2)nc2c1c(=O)[nH]c(=O)n2C	i	i	i	i	i	-0.1	.	.	.	.	.	.
Cc1cccn2c(=O)c3cc(C(=O)NC(C)C)c(=N)n(Cc4ccncc4)c3nc12	i	-7.57*	i	i	i	-1.1	.	.	.	.	76.5%*	i	TRPC4 spec 2=72.5%*;TRPC4 spec=-19.3%*;HEK293 MPD ctr 2-1=-15.5%*;HEK293 MPD ctr-1=-303.5%*
COc1ccc(OC)c2c(C)cc(N3CCCN(C)CC3)nc12	i	-10.6*	i	i	i	-0.6	-246.5%*	74.5%*	-40.0%*	69.0%*	67.5%*	i

Screening data as filed in PubChem.
